Values after ≈ are worked out from the molar mass of the structure shown. Active and inactive are the calls of the source.

One assay relates to Vero. The assay can be described thus: Selectivity index, IC50 for Vero cell line/ MIC for multidrug resistant Mycobacterium tuberculosis. It counts as functional. Put shortly:
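Vero cells were exposed to compound at 62.5 µg/mL for 72 h. Viability was read by MTT conversion to formazan. Selectivity index is the Vero IC50 divided by the agar-dilution MIC against the listed strain.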
`S=C(NN=C(c1ccccc1)c1ccccc1)Nc1ncc(C2CCC2)o1` registered a Selectivity index of more than 1250.

Another assay relates to Mycobacterium tuberculosis. As to the kind of experiment: Antimycobacterial activity against multidrug resistant Mycobacterium tuberculosis. It counts as functional. A digest of the protocol:
(§1)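 MIC determined by agar dilution, following the NCCLS-recommended approach, in duplicate. Strains were M. tuberculosis H37Rv and a multidrug-resistant M. tuberculosis. Concentrations were tested up to 25 µg/mL.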
Regarding `C/C(=N\N=C(/S)Nc1ncc(C2CCC2)o1)c1ccccc1O`, the MIC was determined as 3.12 µg/mL (≈ 9.44 µM).

For `Oc1[nH]c2ccccc2c1/N=N/C(S)=N/c1ncc(C2CCC2)o1`, the lowest concentration to inhibit growth (MIC) was 25 µg/mL (≈ 73.2 µM).

Take `O=[N+]([O-])c1cccc(/C=N/N=C(\S)Nc2ncc(C3CCC3)o2)c1`: 0.78 µg/mL (≈ 2.26 µM) was the least that counted as inhibitory (MIC).

As to `S=C(NN=C(Cc1ccccc1)Cc1ccccc1)Nc1ncc(C2CCC2)o1`, the lowest concentration to inhibit growth (MIC) was 6.25 µg/mL (≈ 15.4 µM).

Molecule `COc1c(N2CCNC(C)C2)c(F)cc2c(=O)c(C(=O)O)cn(C3CC3)c12` (stereo unspecified) [GATIFLOXACIN] came in with an MIC of 6.25 µg/mL (≈ 16.6 µM).

`S=C(N/N=C/c1ccc(Cl)cc1)Nc1ncc(C2CCC2)o1` yielded an MIC of 1.56 µg/mL (≈ 4.66 µM). This MIC lies about 4-fold lower than the previous one.

In turn, `Cc1ccc(/C=N/N=C(\S)Nc2ncc(C3CCC3)o2)cc1` showed an MIC of 3.12 µg/mL (≈ 9.92 µM).

As for `CN(C)c1ccc(/C=N/N=C(\S)Nc2ncc(C3CCC3)o2)cc1`, the MIC stood at 3.12 µg/mL (≈ 9.08 µM).

On to `O=[N+]([O-])c1ccc(/C=N/N=C(\S)Nc2ncc(C3CCC3)o2)cc1`, for which the MIC came to 0.39 µg/mL (≈ 1.13 µM).

As to `O=[N+]([O-])c1ccccc1/C=N/N=C(\S)Nc1ncc(C2CCC2)o1`, inhibition of growth (MIC) required 0.78 µg/mL (≈ 2.26 µM).

`S=C(NN=C(c1ccccc1)c1ccccc1)Nc1ncc(C2CCC2)o1` yielded an MIC of 0.1 µg/mL (≈ 0.266 µM).

`C/C(=N\N=C(/S)Nc1ncc(C2CCC2)o1)c1ccc(O)cc1` gave an MIC of 3.12 µg/mL (≈ 9.44 µM).

`S=C(N/N=C(\c1ccccc1)c1ccc(Br)cc1)Nc1ncc(C2CCC2)o1`: the MIC was determined as 0.05 µg/mL (≈ 0.11 µM). Against the preceding molecule, the MIC is about 62-fold lower.

The molecule `CO[C@H]1/C=C/O[C@@]2(C)Oc3c(C)c(O)c4c(O)c(c(/C=N/N5CCN(C)CC5)c(O)c4c3C2=O)NC(=O)/C(C)=C\C=C\[C@H](C)[C@H](O)[C@@H](C)[C@@H](O)[C@@H](C)[C@H](OC(C)=O)[C@@H]1C` [RIFAMPIN] showed a minimum inhibitory concentration (MIC) of 3.12 µg/mL (≈ 3.79 µM).

`C/C(=N\N=C(/S)Nc1ncc(C2CCC2)o1)c1ccc(C)cc1` registered an MIC of 0.78 µg/mL (≈ 2.37 µM). Against the preceding molecule, the MIC is about 4-fold lower.

`COc1cc(/C=N/N=C(\S)Nc2ncc(C3CCC3)o2)ccc1O` returned an MIC of 12.5 µg/mL (≈ 36.1 µM).

Turning to `C/C(=N\N=C(/S)Nc1ncc(C2CCC2)o1)c1ccc([N+](=O)[O-])cc1`, the MIC turned out to be 0.2 µg/mL (≈ 0.556 µM).

`CC[C@@H](CO)NCCN[C@@H](CC)CO` [ETHAMBUTOL] came in with an MIC of 25 µg/mL (≈ 122 µM).

In turn, `C/C(=N\N=C(/S)Nc1ncc(C2CCC2)o1)c1ccc(N)cc1` registered an MIC of 0.78 µg/mL (≈ 2.37 µM). This MIC lies about 32-fold lower than the previous one.

Take `COc1ccc(/C=N/N=C(\S)Nc2ncc(C3CCC3)o2)cc1`: 6.25 µg/mL (≈ 18.9 µM) was the least that counted as inhibitory (MIC).

On to `C/C(=N\N=C(/S)Nc1ncc(C2CCC2)o1)c1ccccc1`, for which the MIC came to 3.12 µg/mL (≈ 9.92 µM).

`NNC(=O)c1ccncc1` [ISONIAZID] showed an MIC of 1.56 µg/mL (≈ 11.4 µM).

The molecule `Oc1ccccc1/C=N/N=C(\S)Nc1ncc(C2CCC2)o1` returned a minimum inhibitory concentration (MIC) of 6.25 µg/mL (≈ 19.8 µM). This MIC lies about 4-fold higher than the previous one.

Turning to `Oc1[nH]c2ccc(F)cc2c1/N=N/C(S)=N/c1ncc(C2CCC2)o1`, the lowest concentration to inhibit growth (MIC) was 12.5 µg/mL (≈ 34.8 µM).

The subject of a further assay is Mycobacterium tuberculosis. The assay can be described thus: Antimycobacterial activity against multidrug resistant Mycobacterium tuberculosis at 25 ug/ml. It counts as functional, organism-based. Put shortly:
as §1
As to `N/N=C(\S)Nc1ncc(C2CCC2)o1`, the outcome was inactive.

The MIC is the smallest concentration in the dilution series that meets the test's criterion for growth inhibition.

Source of the values: ChEMBL document CHEMBL1148530, “Discovery of new antitubercular oxazolyl thiosemicarbazones” (J Med Chem, 2006).
